# Results from ChEMBL document CHEMBL2311341, “Design, synthesis and inhibitory activities of naringenin derivatives on human colon cancer cells” (Bioorg Med Chem Lett, 2013).
# Experiments:
# [1] = test system: Radical scavenging activity; assay: Antioxidant activity assessed as DPPH radical scavenging activity by spectrophotometry; type: functional; set-up: concentration or dose not given beside the values
# HCT-116 = assay: Cytotoxicity against human HCT116 cells after 7 days by crystal violet staining based clonogenic assay; type: functional, cell-based; conditions: HCT-116, 168 h
# In short: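 HCT116 cells in DMEM with 10% heat-inactivated FBS, seeded at 5 × 10³ cells/well in 24-well plates, untreated or exposed to four compound concentrations for 7 days. Colonies were fixed with 6% glutaraldehyde and stained with 0.1% crystal violet, and survival density was read by densitometry. IC50 came from curve fitting. The whole experiment was repeated independently three times.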
# [2] = target: Cyclin-dependent kinase 2/cyclin E1 (Homo sapiens) (UniProt P24864+P24941); assay: Inhibition of CDK2/cyclinE (unknown origin) using histone-H1 and [gamma-33P]ATP at 10 uM by scintillation counting; type: protein-complex assay
# In short: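 CDK2/cyclin E was run under a commercial kinase-profiling protocol in 8 mM MOPS pH 7.0 with 0.2 mM EDTA, 0.1 mg/ml histone H1, 10 mM magnesium acetate and 10 micromolar ATP including γ-³³P-ATP (500 cpm/pmol). Incorporation was measured by scintillation counting, with the no-inhibitor count set as 100% activity. Runs were done in triplicate.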
inhibition [2] [%],Structure (SMILES),Activity [1] [%],IC50 (HCT-116) [µM]
48.9,Cc1ccccc1C(=O)Oc1cc(O)c2c(c1)OC(c1ccc(O)cc1)CC2=O (configuration not stated),14.2,6.03
83.6,O=C(Oc1cc(O)c2c(c1)OC(c1ccc(O)cc1)CC2=O)c1cccs1 (configuration not stated),11.2,1.2
42,O=C(Oc1ccccc1)Oc1cc(O)c2c(c1)OC(c1ccc(O)cc1)CC2=O (configuration not stated),15.9,20
42.1,CC(C)C(=O)Oc1cc(O)c2c(c1)OC(c1ccc(O)cc1)CC2=O (configuration not stated),15.4,15.9
62.3,CCOC(=O)N/N=C1\CC(c2ccc(O)cc2)Oc2cc(O)cc(O)c21 (configuration not stated),70.6,4.35
,O=C1O[C@H]([C@@H](O)CO)C(O)=C1O,89.1,
84,C=CCOc1cc(O)c2c(c1)OC(c1ccc(O)cc1)CC2=O (configuration not stated),20.7,1.91

Structure (SMILES),inhibition [2] [%],Activity [1] [%],IC50 (HCT-116) [µM]
O=C1CC(c2ccc(O)cc2)Oc2cc(O)cc(O)c21 (racemic),14.9,59.3,36.8
